Assay outcomes as filed in PubChem.
Insulin prom inh: TRM-6 insulin promoter activity inhibition; TRM-6 cells (human fetal islet line), insulin promoter-eGFP reporter, imaging; reporter expression induced with tamoxifen; inhibition, % at 2 µM; 130,000 tested, 0.9% active; AID 1273;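 active means inhibition above the mean plus 3 SD, with well images judged a real hit on visual review, cut at about 60% in these data, passing the limit was not always enough; inconclusive means inhibition over the cutoff but images rejected on review; inactive means inhibition not above the cutoff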
Ins promoter up: MIN6 insulin promoter up-regulation. MIN6 insulin promoter-GFP reporter, high-content imaging; hits give high values. z-score at 5 µM. 190,000 tested, 0.3% active;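 active means z-score above 3 at 5 µM with at least 500 cells counted in the well; inconclusive means wells under 500 cells, flagged as cytotoxic or low count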
PERK inhibitor: blocks human PERK kinase; Q9NZJ5; CHO PERK-DD fusion, SEAP luminescence translation reporter; inhibition, % at 5.6 µM; 220,000 tested, 0.17% active; AID 1416;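 active means inhibition above the mean inhibition of all tested compounds plus 3 SD, set separately per screening campaign, cut at about 2.9% in these data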;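 further: PERK kinase domain activated by AP20187 dimerizer at 100 nM; 0% = DMSO with dimerizer and 100% = rapamycin at 8.4 µM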
Target sequence (Q9NZJ5 whole entry, looked up, the tested form may be a part): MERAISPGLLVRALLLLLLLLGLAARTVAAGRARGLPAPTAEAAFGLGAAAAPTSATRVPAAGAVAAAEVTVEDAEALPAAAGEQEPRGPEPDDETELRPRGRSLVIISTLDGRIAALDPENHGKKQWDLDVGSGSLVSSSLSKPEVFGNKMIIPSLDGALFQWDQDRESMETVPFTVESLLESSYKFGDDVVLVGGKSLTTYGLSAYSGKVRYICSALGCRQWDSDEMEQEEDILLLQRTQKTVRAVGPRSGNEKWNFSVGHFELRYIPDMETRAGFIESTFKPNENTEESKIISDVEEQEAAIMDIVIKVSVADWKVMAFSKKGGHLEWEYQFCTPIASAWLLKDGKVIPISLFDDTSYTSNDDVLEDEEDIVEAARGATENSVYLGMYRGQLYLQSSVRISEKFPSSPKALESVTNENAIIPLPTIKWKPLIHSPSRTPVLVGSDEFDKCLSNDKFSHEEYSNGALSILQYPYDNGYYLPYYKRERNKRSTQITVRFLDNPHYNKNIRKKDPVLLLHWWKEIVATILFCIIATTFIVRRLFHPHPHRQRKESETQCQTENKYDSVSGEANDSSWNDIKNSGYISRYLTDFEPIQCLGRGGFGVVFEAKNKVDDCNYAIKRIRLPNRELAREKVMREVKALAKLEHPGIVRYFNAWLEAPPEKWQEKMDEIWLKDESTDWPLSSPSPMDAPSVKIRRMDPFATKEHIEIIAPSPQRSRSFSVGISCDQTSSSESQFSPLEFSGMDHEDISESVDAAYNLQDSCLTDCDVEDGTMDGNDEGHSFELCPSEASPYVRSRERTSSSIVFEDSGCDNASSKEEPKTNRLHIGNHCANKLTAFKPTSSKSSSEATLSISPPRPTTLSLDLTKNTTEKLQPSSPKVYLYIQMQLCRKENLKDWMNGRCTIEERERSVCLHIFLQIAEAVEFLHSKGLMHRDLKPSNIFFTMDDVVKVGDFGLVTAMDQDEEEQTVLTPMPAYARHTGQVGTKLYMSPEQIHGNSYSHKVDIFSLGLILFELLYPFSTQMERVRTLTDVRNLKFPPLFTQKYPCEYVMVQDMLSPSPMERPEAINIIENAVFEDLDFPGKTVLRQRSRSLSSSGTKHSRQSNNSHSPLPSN
Dynein cargo inh: blocks dynein driven cargo transport along microtubules. 3617.4 mouse cells, GR-EGFP nuclear translocation imaging; test concentration mostly 20 µM; stimulated with dexamethasone, 1 µM; hits give low values. z-score, hits read low. 220,000 tested, 0.47% active;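 active means plate z-score of nuclear minus cytoplasmic receptor signal below a set negative limit, without overly bright fluorescence or cell loss, cut at about -3.5 in these data, passing the limit was not always enough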;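 further: z-score of nuclear minus cytoplasmic ring GR-EGFP intensity difference per well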
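medium = tetracycline-free induction medium containing charcoal-stripped FBS | probe or stimulus = dexamethasone, 1.0 µM final | timing = 48 h induction, then 1 h compound, then 30 min agonist, 37 °C | detection = automated 10x imaging of fixed Hoechst-stained cells | read-out basis = nuclear versus cytoplasmic GR-EGFP signal, averaged per well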
Autophagy HCS: modulators of autophagy; MEF GFP-LC3 puncta imaging; test concentration mostly 10 µM; calls only at 10 µM (by protocol); 190,000 tested, 0.98% active; AID 463193;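 active means percentage of spot-positive cells more than 3 SD above its plate mean, without a fluorescence outlier flag or 80% toxicity; inconclusive means no clear call, values can overlap the other calls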;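 further: spot-positive cell cutoff set from DMSO-treated cells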
The depositor's hits bear a star; i = inactive; ? = inconclusive; / = no result given; + = active, no number. In the library only some 2.1% were active in any assay of this set; here they are far more common.

SMILES	Insulin prom inh	Ins promoter up	PERK inhibitor	Dynein cargo inh	Autophagy HCS
COC(=O)c1cc(C(=O)Nc2ccc(S(=O)(=O)NC(C)(C)C)cc2)cc([N+](=O)[O-])c1	36.1	0.33	1.0	-0.382	i
CCC1Oc2ccc(C)cc2N(CC(=O)NCC2COc3ccccc3O2)C1=O (stereo not given)	/	-0.29	0.2	-0.731	i
Cc1cc(C(=O)CCl)c(C)n1-c1cccc([N+](=O)[O-])c1	/	0.07	0.1	-3.01	i
Cc1ccc(N2CCN(S(=O)(=O)N3CCCCC3)CC2)cc1Cl	70.3*	0.38	0.4	0.385	i
COc1ccc(N=c2oc3c(OC)cccc3cc2C(=O)NCc2ccco2)c(OC)c1	21.4	-3.31	-0.3	1.48	+
COc1ccc(Br)cc1CN(C)CC(=O)Nc1c(Cl)cccc1Cl	/	-0.38	0.3	-0.601	i
COC(=O)c1scc(C)c1N1C(=O)c2ccccc2C1=O	/	-0.38	2.9*	-0.344	/
C(=N\Nc1ncnc2ccccc12)/c1ccccc1	77.8*	-0.95	0.1	1.06	+
COc1ccc(N2CCN(C(=O)C(=O)c3c(C)n(C)c4ccccc34)CC2)cc1	54.3	-0.63	1.1	2.74	i
Cc1ccc2c(C(=O)CN3CCN(C(=O)c4ccco4)CC3)c(C)[nH]c2c1	/	-0.07	-1.3	-0.726	/
COc1ccc([N+](=O)[O-])cc1NC(=O)c1cn(-c2ccc(Cl)cc2)c(=O)c2ccccc12	-56.0	0.36	0.9	-0.013	i
CC(C)Cn1c(S(=O)(=O)O)nc2ccccc21	/	1.71	3.5*	-0.628	/
Clc1ccc(/C=N/c2c(-c3ccc(Cl)cc3)nc3n2CCS3)cc1	-7.0	-0.47	1.1	0.158	+
Cc1cccc(CSCCNC(=O)c2ccc(CN3CCOCC3)cc2)c1	71.4*	0.12	-0.4	-0.324	i
CCCCCC(=O)Nc1ccc2oc(-c3cncc(Br)c3)nc2c1	-28.6	1.4	0.0	2.17	+
CS(=O)(=O)N1CCN(c2ncccn2)CC1	83.3*	/	1.6	0.12	i
O=S(=O)(Cc1ccc(Cl)cc1)c1ccccc1-c1nnc(-c2ccccc2)o1	9.4	13.8*	-0.3	0.786	i
CCN(CCNC(=O)C1CCCN(S(=O)(=O)CC)C1)c1ccccc1 (stereo not given)	-67.7	3.08*	0.3	-0.174	i
CCN1/C(=C/c2ccc3cccc(C)c3[n+]2CC)Sc2ccccc21	-233.3	/	0.2	-2.23	+
C/C(CCc1ccc2c(c1)OCO2)=N\N=C1\NC(=O)CC(C(=O)Nc2ccc(Cl)cc2)S1 (stereo not given)	7.1	0.21	1.8	0.986	i
Cc1ccccc1Cn1ccc(NC(=O)c2nn(C)cc2[N+](=O)[O-])n1	84.6*	/	-1.5	0.902	i
CC1=C/C(=N\OS(=O)(=O)c2ccccc2)C(C(C)C)=CC1=O	-316.7	?	-3.0	-4.72*	i
CC(C)(C)NC(=O)C1CN(S(=O)(=O)c2ccccc2)CCN1S(=O)(=O)c1ccccc1 (stereo not given)	-181.5	-0.15	-0.2	-0.546	i
Cc1ccc(NC(=O)CSc2nc3ccccc3c(=O)n2CCCC(=O)NCCCN2CCOCC2)cc1	/	/	-1.4	0.331	i
COc1cccc(CN2CCN(Cc3ccc(O)c(OC)c3)CC2CCO)c1 (stereo not given)	-55.6	0.51	0.8	-0.354	i
SMILES	Insulin prom inh	Ins promoter up	PERK inhibitor	Dynein cargo inh	Autophagy HCS
C=CCC1(O)C(=O)N2C(=C1C(=O)N1CCOCC1)c1ccccc1CC2(C)C (stereo not given)	8.7	-0.33	-1.1	-0.333	i
Cc1cc(NC(=O)/C=C\C(=O)O)c([N+](=O)[O-])cc1C	/	-0.09	1.9	-0.334	/
CCC(C(=O)Nc1ccc(C)cc1)c1ccccc1 (stereo not given)	-45.0	0.12	-0.5	0.00153	i
O=C(c1cc2cc([N+](=O)[O-])ccc2oc1=O)N1CCN(c2ncccn2)CC1	46.7	0.77	0.2	-0.499	+
Cc1csc2c(=O)sc(NC(=O)c3ccc(F)cc3)nc12	/	-0.04	5.2*	-0.449	/
O=C(c1ccccc1[N+](=O)[O-])n1cnc2ccccc21	/	-0.05	0.4	0.186	i
COc1ccc(-c2[nH]n(-c3ccc([N+](=O)[O-])cc3)c(=O)c2C=NCc2ccccc2)cc1	0.0	/	1.5	-0.688	+
O=C(Cn1cnc2ccccc21)c1ccc(Br)cc1	/	-0.23	-0.1	-1.23	i
CCN(CC)C(=O)CCCC(=O)N(CC)CC	2.6	-0.13	0.2	-1.06	i
CCN(CC)c1ccc(C(=O)OCc2c(C)noc2C)cc1	16.7	-0.36	0.9	-0.489	i
CCC(=O)n1nc(-c2ccc(Cl)cc2)nc1SC	65.8	/	0.4	-0.576	i
O=C(O)c1cccnc1Sc1ccc(Cl)cc1	/	0.32	0.3	0.149	+
Cc1cc(C(=O)N/N=C/c2c(C)nn(-c3ccccc3)c2C)c(C)o1	/	/	-0.7	1.73	/
CCC(C(=O)Nc1ccc(C(=O)N2CCCC2)cc1)c1ccccc1 (stereo not given)	-13.3	-0.12	-0.3	1.05	i
COc1ccc(CCC(=O)Nc2ccc(-c3noc(-c4ccc(OC)c(OC)c4)n3)cc2)cc1	-25.7	-0.46	0.5	-0.322	+
C#CCn1c(=NC(=O)c2ccc(S(=O)(=O)N3CCc4ccccc4C3)cc2)sc2cc(S(N)(=O)=O)ccc21	4.0	-0.17	0.3	-0.329	+
NS(=O)(=O)c1ccc(CCNC(=O)c2cccc(OC(F)F)c2)cc1	-68.8	-0.43	0.8	-0.412	+
CCCCCNC(=O)CSC1=N/C(=C\c2ccc(Cl)c(Cl)c2)C(=O)N1CC	/	/	3.0*	0.178	i
O=C(Nc1ccccc1)Nc1ncc([N+](=O)[O-])s1	27.8	0.17	-0.4	1.45	+
CCCC(=O)n1nc(-c2ccc(Cl)cc2)nc1SC	75.0*	/	0.6	0.291	i
COc1ccccc1NC(=O)/C=C\C(=O)O	100.0*	0.08	0.7	1.41	i
O=c1[nH]c(N2CCOCC2)nc2c1CCCC2	28.6	-0.27	0.2	0.156	i
COc1ccc(C2c3[nH]c4ccccc4c3CCN2Cc2cccn2-c2ncccn2)cc1C (stereo not given)	/	/	-0.9	-0.185	+
COCCNC(=O)C1CC(c2cccc([N+](=O)[O-])c2)=NO1 (stereo not given)	/	0.56	1.7	2.05	i
CC(C)CSc1nsc(N)n1	85.7*	-0.13	0.5	-0.316	i
SMILES	Insulin prom inh	Ins promoter up	PERK inhibitor	Dynein cargo inh	Autophagy HCS
Cc1ccc(NC2(c3nnnn3-c3c(C)cccc3C)CCCCC2)cc1	-11.1	-0.43	-0.9	-0.912	+
O=C1/C(=C/c2ccccn2)COc2ccccc21	28.6	0.76	1.2	-1.39	i
COc1ccc2cc(C(=O)NCc3ccco3)c(=O)oc2c1	-5.0	0.04	0.5	-0.0691	i
CNC(=O)c1oc(-c2ccccc2)nc1C	/	0.31	1.6	-1.07	i
O=C(NC12CC3CC(CC(C3)C1)C2)C12CC3CC(C1)CC(n1cnc(Cl)n1)(C3)C2	/	-0.24	-0.2	-0.585	i
CCOc1ccc(-c2nn(-c3ccccc3)cc2/C=C2\SC(=S)N(C3CCS(=O)(=O)C3)C2=O)cc1 (stereo not given)	10.7	-0.99	0.4	-0.158	i
O=C(NCc1ccc2c(c1)OCO2)c1ccc(CN2CCOCC2)cc1	89.0*	0.6	0.7	1.91	i
CCN(CC)CCCNC(=O)c1ccc2c(SCC(=O)O)c3c(nc2c1)CCC3	38.9	-0.1	-0.3	0.515	i
